# From ChEMBL document CHEMBL3272232, “Inhibitors of folate biosynthesis. 1. Inhibition of dihydroneopterin aldolase by pteridine derivatives” (J Med Chem, 1977)
# Test system: Escherichia coli
# Experiment: Inhibition of Escherichia coli dihydroneopterin aldolase assessed as [14C]glycolaldehyde formation using [14C]neopterin substrate at 50 ug/ml by scintillation counting
# In short: (§1)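 Enzyme from E. coli B grown in corn steep liquor medium with methionine and glutamic acid, homogenized, cleared of debris and heat-treated. Substrate is 14C-neopterin with unlabeled neopterin, reduced by dithionite to dihydroneopterin in ammonium acetate pH 9.6 with EDTA and mercaptoethanol. Test pteridines are dithionite-reduced. Incubation runs 30 min at 37 °C in the dark and is stopped with Norit A in 2 N acetic acid. The supernatant is scintillation counted.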
row,inhibition,Structure (SMILES)
1,75%,Nc1nc2c(c(=O)[nH]1)N=C(C=O)CN2

# Test system: Escherichia coli
# Experiment: Inhibition of Escherichia coli dihydroneopterin aldolase assessed as [14C]glycolaldehyde formation using [14C]neopterin substrate by scintillation counting
# In short: as §1
row,ID50,Structure (SMILES)
1,> 50 µg/mL,Nc1nc(O)c2c(n1)NCC(C(=O)O)=N2
2,1 µg/mL,CC1(C)Nc2nc(N)nc(O)c2N=C1CO
3,5 µg/mL,NC(=O)C1=Nc2c(O)nc(N)nc2NC1
4,> 50 µg/mL,Nc1nc(O)c2c(n1)NCC=N2
5,> 50 µg/mL,CC1=Nc2c(O)nc(N)nc2NC1
6,> 50 µg/mL,Nc1nc(O)c2c(n1)NC(CO)C=N2 (stereo unspecified)
7,> 50 µg/mL,Nc1nc(O)c2c(n1)NC(O)C(C(=O)O)=N2 (stereo unspecified)

# Second part, the compound before the results:
row,Structure (SMILES),ID50
1,Nc1nc(O)c2c(n1)NCC(CCCc1ccccc1)=N2,> 50 µg/mL
2,CCOC(OCC)C1=Nc2c(O)nc(N)nc2NC1,> 50 µg/mL
3,Nc1nc2c(c(=O)[nH]1)N=C(CO)CN2,30 µg/mL
4,CCCCCCCCC1=Nc2c(O)nc(N)nc2NC1,> 50 µg/mL
5,CC(C)C1=Nc2c(N)nc(N)nc2NC1C(C)C (stereo unspecified),> 50 µg/mL
6,OCC1=Nc2c(O)nc(S)nc2NC1,> 50 µg/mL
7,Nc1nc(O)c2c(n1)NCC(/C=N/O)=N2,> 50 µg/mL
8,Nc1nc(N)c2c(n1)NCC(CO)=N2,> 50 µg/mL
